The results in this text go back to ChEMBL document CHEMBL1128588, “Synthesis and cytotoxicity of water-soluble ambrosin prodrug candidates” (1995).

Each structure is given as a SMILES string.

What all share (format): functional
What all share (details): Homo sapiens

For test [1], the system named is MCF7. Nature of the test: The compound was evaluated for cytotoxicity against breast cancer cell line MCF-7. The procedure, abridged: (§1)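 Tested within a panel of about 51 human cancer cell lines covering leukemia, non-small-cell lung and other tumour types. The value reported is GI50, the concentration giving 50% growth inhibition.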
Test [2] concerns LOX IMVI. Description: The compound was evaluated for cytotoxicity against melanoma cell line LOX-IMVI. The procedure, abridged: as §1
The test system of test [3] is SN12C. Nature of the test: The compound was evaluated for cytotoxicity against renal cancer cell line SN12C. The procedure, abridged:
as §1

Test [4] has as its system HCT-116. Description: The compound was evaluated for cytotoxicity against colon cancer cell line HCT116. Put shortly:
as §1

The subject of test [5] is SF-539. Nature of the test: The compound was evaluated for cytotoxicity against CNS cancer cell line CNS SF-539. Put shortly: as §1
Test [6] deals with NCI-H522. Nature of the test: The compound was evaluated for cytotoxicity against lung cancer cell line NCI-H522. Put shortly: as §1
Test [7] concerns PC-3. Description: The compound was evaluated for cytotoxicity against prostate cancer cell line PC-3. The procedure, abridged: as §1
Test [8] concerns OVCAR-5. Nature of the test: The compound was evaluated for cytotoxicity against ovarian cancer cell line OVCAR-5. The procedure, abridged: as §1

One may read the GI50 as the concentration giving 50% growth inhibition. Low values mean more potent growth inhibition, high ones less potent growth inhibition. `C[C@H]1CC[C@H]2C(CN3CCCC3)C(=O)O[C@H]2[C@]2(C)C(=O)CC(N3CCCC3)[C@@H]12` (some centres undefined): the GI50 in test [1] is 4.2 µM; in test [2] it was 3.3 µM; in test [3] it was 11 µM; in test [4], 3.8 µM; in test [5], 9.1 µM; in test [6] it was 1.8 µM. The GI50 in test [7] came to 20 µM; in test [8], 6.3 µM.
For the molecule `C[C@H]1CC[C@H]2C(CN3CCCCC3)C(=O)O[C@H]2[C@]2(C)C(=O)CC(N3CCCCC3)[C@@H]12` (some centres undefined), the GI50 in test [1] was determined as 4.7 µM; in test [2], 3.6 µM; in test [3], 8.1 µM; in test [4], 1.8 µM; in test [5], 5.4 µM; in test [6] it was 1.1 µM. The GI50 in test [7] was 8.5 µM; in test [8] it was 22 µM.
Take `C=C1C(=O)O[C@@H]2[C@H]1CC[C@H](C)[C@@H]1C=CC(=O)[C@@]21C` [AMBROSIN]: the GI50 worked out at 3.9 µM in test [1]; 2.2 µM in test [2]; 3.4 µM in test [3]; 1.8 µM in test [4]; 2.9 µM in test [5]; 1 µM in test [6]. The values for the concentration for 50% growth inhibition (GI50) in test [7] and in test [8] were 4.5 µM and 4.9 µM, respectively.
